Experimental data from ChEMBL document CHEMBL4145685, “Development of Second-Generation CDK2 Inhibitors for the Prevention of Cisplatin-Induced Hearing Loss” (J Med Chem, 2018).
Values after ≈ are worked out from the molar mass of the structure shown. Blank lines part the entries; values can stand above or below the compound they belong to. Active and inactive are the calls of the source.

Key:
[1] = Protection against cisplatin-induced cell death in neonatal mouse HEI-OC1 cells assessed as reduction in caspase-3/7 activity; type: functional
Mus musculus [2] = assay: (§1) Protection against cisplatin-induced ototoxicity in adult FVB mouse assessed as reduction in auditory brainstem response threshold elevation by measuring ABR threshold shits at 32 kHz dosed at 50 uM administered to each left ear by transtympanic injection dosed 1 hr before cisplatin injection and measured after 15 days; type: functional
Outline: (§2)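 P30 FVB mice under isoflurane got a single 5 μL transtympanic injection (50 μM in saline with 0.5% DMSO, or vehicle) into the left ear. Cisplatin was given i.p. 1 h later. Closed-field left-ear ABR thresholds were taken before treatment and at day 15. Shift is post minus pre. Mice losing <10% bodyweight were excluded. Mean ± SEM, paired 2-tailed t-test.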

[3] = molecular target: Glycogen synthase kinase-3 alpha (Homo sapiens) (UniProt P49840); assay: Inhibition of human full length GSK3alpha expressed in bacterial expression system at 1 uM
Outline: (§3)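 Competition binding screen at 1 μM over a 468-kinase panel. Kinases were T7-phage-tagged (grown in E. coli BL21-derived host) or produced in HEK-293 cells with DNA tags. They bound to immobilized biotinylated ligand beads with compound for 1 h at room temperature in SeaBlock/PBS/Tween/DTT buffer. Eluted kinase was quantified by qPCR.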

[4] = Solubility of the compound in citrate phosphate buffered saline incubated for 18 hrs by UV spectroscopy; type: physicochemical; details: buffer
Outline: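 A 10 mM DMSO stock was diluted into buffer and held 18 h at room temperature. It was then filtered and mixed 1:1 with 1-propanol. UV spectrum (250–500 nm) AUC was compared with a reference of stock in 1-propanol/isotonic citrate PBS. Triplicate.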

Mus musculus [5] = assay: Toxicity in adult FVB mouse at 2 to 50 uM dosed to each left ear by transtympanic injection after 15 days; type: organism-based; details: in vivo, other, 360 h
Outline: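 Adult FVB mice, blinded and randomized, received transtympanic left-ear 2, 10 or 50 μM compound or vehicle (PBS + 0.5% DMSO, 5 μL). Dosing was a single injection, or two injections 24 h apart in one series. Three to four mice per group. ABRs were recorded at 8, 16, 32 kHz after 15 days.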

Mus musculus [6] = assay: Protection against cisplatin-induced ototoxicity in adult FVB mouse assessed as reduction in outer hair cell loss in middle basal turn at 32 kHz dosed at 50 uM administered to each left ear by transtympanic injection dosed 1 hr before cisplatin injection and measured after 15 days; type: functional, organism-based
Outline: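 After day-15 ABR, cochleae were harvested from transtympanically dosed, cisplatin-treated adult FVB mice. Organ of Corti was stained with phalloidin, anti-parvalbumin and DAPI. OHCs were counted per 160 μm in the 32-kHz (middle basal turn) region. Mean ± SEM, paired 2-tailed t-test.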

[7] = molecular target: Glycogen synthase kinase-3 beta (Homo sapiens) (UniProt P49841); assay: Inhibition of human full length GSK3beta expressed in mammalian expression system at 1 uM; outline: as §3
Mus musculus [8] = assay: Protection against cisplatin-induced ototoxicity in adult FVB mouse assessed as hearing thresholds at 32 kHz dosed at 50 uM administered to each left ear by transtympanic injection dosed 1 hr before cisplatin injection and measured after 15 days; type: functional, organism-based
Outline: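 P30 FVB mice under isoflurane received 5 μL compound in PBS + 0.5% DMSO into the left ear by transtympanic 33-gauge cannula; vehicle controls matched. Cisplatin i.p. 1 h later; one regimen added a second injection 24 h after cisplatin. Left-ear closed-field ABR thresholds at 8, 16, 32 kHz were taken before treatment and at day 15. Threshold shift is reported as mean ± SEM, paired 2-tailed t-test. Mice losing <10% bodyweight were excluded.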

[9] = molecular target: Cyclin-dependent kinase 7 (Homo sapiens) (UniProt P50613); assay: Inhibition of human full length CDK7 expressed in mammalian expression system at 1 uM; outline: as §3
Spiral organ of cochlea [10] = assay: Protection against cisplatin-induced toxicity in P3 mouse cochlear explants assessed as increase in outer hair cell count at 150 nM incubated for 24 hrs by phalloidin staining based confocal microscopy; type: functional, tissue-based
Outline: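 P3 FVB mouse cochleae were cultured on filters in DMEM with 1% FBS and 50 μg/mL ampicillin, 37 °C, 5% CO2, for 1 d. They were pretreated with compound 1 h, then given cisplatin 150 μM plus compound for 1 d. Fixed in 4% PFA, phalloidin-stained, confocal imaged. OHCs counted per 160 μm; medium-only = full protection, cisplatin-only = none.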

Spiral organ of cochlea [11] = assay: Protection against cisplatin-induced toxicity in P3 mouse cochlear explants assessed as increase in outer hair cell count incubated for 24 hrs by phalloidin staining based confocal microscopy; type: functional, tissue-based
Mus musculus [12] = assay: as §1, with “16” for “32”; type: functional; outline: as §2
CDK2/Cyclin A2 = CDK2/Cyclin A2 (Homo sapiens, UniProt P24941); assay: Inhibition of C-terminal His6-tagged human full length CDK2/N-terminal GST-tagged human full length Cyclin A using histone H1 and [gamma-32P]-ATP incubated for 30 mins by phosphorimage based assay; type: protein-complex assay
[13] = Mus musculus, HEI-OC1, read-out: EC50

Sequence of Glycogen synthase kinase-3 alpha (Homo sapiens) (P49840 2-483 limits assumed): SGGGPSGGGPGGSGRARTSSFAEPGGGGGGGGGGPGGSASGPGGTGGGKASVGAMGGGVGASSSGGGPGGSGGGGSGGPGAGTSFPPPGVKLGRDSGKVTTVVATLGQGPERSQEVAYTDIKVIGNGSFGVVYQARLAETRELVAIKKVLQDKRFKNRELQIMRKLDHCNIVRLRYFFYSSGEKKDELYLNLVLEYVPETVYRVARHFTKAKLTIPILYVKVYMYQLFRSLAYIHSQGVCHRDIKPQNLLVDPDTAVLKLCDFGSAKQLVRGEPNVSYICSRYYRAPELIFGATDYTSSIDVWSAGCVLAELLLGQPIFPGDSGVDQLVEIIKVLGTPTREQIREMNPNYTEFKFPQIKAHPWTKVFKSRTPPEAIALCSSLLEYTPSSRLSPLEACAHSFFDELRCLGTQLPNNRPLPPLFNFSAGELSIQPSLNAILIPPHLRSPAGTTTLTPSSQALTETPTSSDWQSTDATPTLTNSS
Sequence of Cyclin-dependent kinase 7 (Homo sapiens) (P50613 whole entry): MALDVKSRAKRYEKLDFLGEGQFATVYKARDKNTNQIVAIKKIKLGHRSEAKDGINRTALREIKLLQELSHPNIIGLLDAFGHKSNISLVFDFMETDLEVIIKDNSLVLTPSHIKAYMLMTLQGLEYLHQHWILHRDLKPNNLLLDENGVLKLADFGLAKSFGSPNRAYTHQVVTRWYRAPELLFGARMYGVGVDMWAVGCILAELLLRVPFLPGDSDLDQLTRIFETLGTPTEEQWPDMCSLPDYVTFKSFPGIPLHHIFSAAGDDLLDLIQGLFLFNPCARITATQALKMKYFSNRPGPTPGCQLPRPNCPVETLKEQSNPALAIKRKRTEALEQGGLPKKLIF
Sequence of Glycogen synthase kinase-3 beta (Homo sapiens) (P49841 whole entry, looked up): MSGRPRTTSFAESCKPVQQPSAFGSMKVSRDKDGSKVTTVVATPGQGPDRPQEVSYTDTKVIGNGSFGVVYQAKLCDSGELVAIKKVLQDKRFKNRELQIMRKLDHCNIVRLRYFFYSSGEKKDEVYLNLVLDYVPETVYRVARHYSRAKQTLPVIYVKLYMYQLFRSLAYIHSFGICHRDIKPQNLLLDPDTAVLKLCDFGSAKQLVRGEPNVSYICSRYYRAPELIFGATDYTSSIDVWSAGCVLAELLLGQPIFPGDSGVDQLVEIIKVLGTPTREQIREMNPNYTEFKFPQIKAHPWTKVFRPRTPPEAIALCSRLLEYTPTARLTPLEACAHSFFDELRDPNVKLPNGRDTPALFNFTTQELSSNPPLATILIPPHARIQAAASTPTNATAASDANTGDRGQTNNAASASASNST

SMILES: Cn1ncc(NC(=O)c2n[nH]cc2Cl)c1C(=O)N1CCCCC1
- EC50 [1]: Not Active

SMILES: O=C(N[C@H]1CCCNC1)c1n[nH]cc1NC(=O)c1c(F)cccc1F
- EC50 [1, 13]: > 37.9 µM

SMILES: O=C(NC1CCNCC1)c1n[nH]cc1NC(=O)c1c(F)cccc1F
- EC50 [1, 13]: 22.5 µM

SMILES: Cc1ncc(-c2ccnc(Nc3ccc(S(C)(=O)=O)cc3)n2)n1C(C)C [AZD-5438]
- Activity (Mus musculus [2]): 14 dB
- inhibition [3]: Active
- solubility [4]: 68.8 µM (≈ 25.6 µg/mL)
- Activity (Mus musculus [5]): Non-Toxic
- Activity (Mus musculus [6]): Active
- inhibition [7]: Active
- Activity (Mus musculus [8]): Active
- inhibition [9]: Active

SMILES: O=C(NCC1CC1)c1n[nH]cc1NC(=O)c1c(F)cccc1F
- Activity (Spiral organ of cochlea [10]): inactive
- EC50 [1, 13]: 0.044 µM

SMILES: NS(=O)(=O)c1ccc(N/N=C2\C(=O)Nc3ccc(Br)cc32)cc1
- EC50 [1, 13]: 0.127 µM
- EC50 (Spiral organ of cochlea [11]): 1 µM

SMILES: CCCNC(=O)c1c(NC(=O)c2ccccc2Cl)cnn1C
- EC50 [1]: Not Active

SMILES: CCCNC(=O)c1c(NC(=O)c2ccc(Cl)cc2Cl)cnn1C
- EC50 [1]: Not Active

SMILES: O=C(Nc1ccc(F)cc1)c1n[nH]cc1NC(=O)C1CCCCC1
- EC50 [1, 13]: > 32.2 µM

SMILES: NS(=O)(=O)c1ccc(CNc2nccc(-c3ccccn3)n2)cc1
- EC50 [1]: Not Active

SMILES: CCn1cc(NC(=O)c2c(F)cccc2F)c(C(=O)NCC(C)C)n1
- EC50 [1]: Not Active

SMILES: O=C(Nc1c[nH]nc1C(=O)Nc1ccc(F)cc1)c1ccccc1
- EC50 [1, 13]: > 33.2 µM

SMILES: Cc1[nH]nc(C(N)=O)c1NC(=O)c1cc(F)c(F)c(F)c1
- EC50 [1]: Not Active

SMILES: c1ccc(Nc2nccc(-c3ccccn3)n2)cc1
- EC50 [1]: Not Active

SMILES: CCCNC(=O)c1c(NC(=O)c2cc(S(=O)(=O)N(C)C)c(Cl)cc2Cl)cnn1C
- EC50 [1]: Not Active

SMILES: CN(Cc1nccn1Cc1ccccc1)c1nccc(-c2ccccn2)n1
- EC50 [1]: Not Active

SMILES: O=C(NC1CCNCC1)c1n[nH]cc1NC(=O)c1c(F)cc(F)cc1F
- EC50 [1, 13]: > 30.9 µM

SMILES: Cc1ccc(C(=O)Nc2c(C(=O)N(C)C)nn(C)c2C)cc1
- EC50 [1]: Not Active

SMILES: O=C(N[C@H]1CC[C@H](O)CC1)c1n[nH]cc1NC(=O)c1c(F)cccc1F
- Activity (Spiral organ of cochlea [10]): Active
- inhibition [3]: Active
- Activity (Mus musculus [5]): Non-Toxic
- Activity (Mus musculus [6]): inactive
- inhibition [7]: Active
- Activity (Mus musculus [12]): 10 dB
- inhibition [9]: Active

SMILES: CC[C@H](CO)Nc1nc(NCc2ccccc2O)c2ncn(C(C)C)c2n1 [OLOMOUCINE II]
- EC50 [1, 13]: 0.595 µM
- EC50 (Spiral organ of cochlea [11]): 3 µM

SMILES: Cn1ncc(NC(=O)c2ccc(Cl)cc2Cl)c1C(=O)NCc1ccco1
- EC50 [1]: Not Active

SMILES: N#Cc1ccc2c(c1)/C(=C1/C=CC(CN3CCOCC3)=CN1)C(=O)N2
- EC50 [1, 13]: 3.63 µM
- EC50 (Spiral organ of cochlea [11]): 15 µM

SMILES: COc1ccc2c(c1)/C(=C/c1cnc[nH]1)C(=O)N2 [SU-9516]
- EC50 [1, 13]: 1.59 µM
- EC50 (Spiral organ of cochlea [11]): 6 µM

SMILES: CC(C)CNC(=O)c1c(NC(=O)c2ccc(COCC(F)(F)C(F)F)cc2)cnn1C
- EC50 [1]: Not Active

- IC50 (CDK2/Cyclin A2): 0.76 µM
SMILES: O=C(NC1CCN(C(=O)c2c(Cl)cccc2Cl)CC1)c1n[nH]cc1NC(=O)c1c(Cl)cccc1Cl
- Activity (Spiral organ of cochlea [10]): inactive
- EC50 [1, 13]: 0.459 µM

SMILES: Cc1[nH]nc(C(N)=O)c1NC(=O)c1ccc(OCC2CC2)cc1
- EC50 [1]: Not Active
